Reference: PubChem BioAssay
Active and inactive are the calls of the source.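 How the source made its calls, unless noted: active means GFP response above 150% of the DMSO level; inconclusive means fewer than 70 events counted for a yeast strain; inactive means the rest.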

Legend:
[1] = RPL19A-GFP modulators, yeast TOR pathway, confirmation, cell-based, S. cerevisiae, flow cytometry, cherry picks, mother/daughter gates (AID 2270;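 active means GFP response below 50% of the DMSO control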); settings: S. cerevisiae RPL19A-GFP strain, 3 h, at 10 µM, stronger effect = lower value, 100 = same GFP as DMSO wells
[2] = LAP4-GFP expression modulators in yeast, confirmation, cell-based, cherry picks, flow cytometry, mother/daughter gates (AID 2271;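 active means GFP response above 150% of the DMSO control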;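 further: ratio of sample to DMSO plate mean so 100% equals DMSO level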); settings: S. cerevisiae LAP4-GFP strain, 3 h, at 10 µM, stronger effect = higher value, 100 means same as DMSO control
In short: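 System: Alexa 633-stained baker's yeast GFP-fusion strain; quantity: 0.2 OD600 cells; timing: compound exposure 3 h at 30 °C, end-over-end rotation; detection: HT flow cytometry, GFP fluorescence channel; measure: per-gate (all, mother, daughter) GFP response vs DMSO; control set: DMSO-only negative wells, rapamycin 400 ng/mL positive wells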

[3] = modulators of MEP2-GFP levels in yeast, confirmation, S. cerevisiae, flow cytometry GFP, cherry picks (AID 2272;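 active means GFP response above 150% of the DMSO control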;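 further: ratio of well signal to plate DMSO mean so 100% equals DMSO level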); settings: S. cerevisiae MEP2-GFP strain, 3 h, at 10 µM, stronger effect = higher value
[4] = AGP1-GFP expression modulators, hit retest, confirmation, cell-based, flow cytometry, S. cerevisiae, cherry picks (AID 2273);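 further: median GFP channel fluorescence over the whole cell population gate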; settings: S. cerevisiae AGP1-GFP strain, 3 h, at 10 µM
[5] = modulators of CIT2-GFP expression in yeast, confirmation, S. cerevisiae, GFP fusion, cherry picks, mother/daughter gates (AID 2274); settings: S. cerevisiae CIT2-GFP strain, flow cytometry, 3 h, at 10 µM, stronger effect = higher value
[6] = measured here: daughter cell gate
[7] = measured here: mother cell gate
[8] = measured here: daughter cell gate response
[9] = measured here: mother cell gate response

| SMILES | GFP response vs DMSO [1] | GFP response vs DMSO [1, 6] [%] | GFP response vs DMSO [1, 7] [%] | GFP response relative to DMSO [2] | GFP response relative to DMSO [2, 8] [%] | GFP response relative to DMSO [2, 9] [%] | GFP response vs DMSO [3] | GFP response, % of DMSO [4] | GFP response, % of DMSO [5] | GFP response, % of DMSO [5, 6] [%] | GFP response, % of DMSO [5, 7] [%] |
| --- | --- | --- | --- | --- | --- | --- | --- | --- | --- | --- | --- |
| CCc1nnc(NC(=O)c2nc(S(=O)(=O)Cc3ccc(C)cc3)ncc2Cl)s1 | 98.2% (inactive) | 99.1 | 98.6 | 105% (inactive) | 105 | 102 | 102% (inactive) | 103% (inactive) | 101% (inactive) | 102 | 99.1 |
| O=C(Nc1ccccc1)c1ccccc1O | 96.7% (inactive) | 97.3 | 95.6 | 114% (inactive) | 107 | 114 | 99.3% (inactive) | 97.3% (inactive) | 93.1% (inactive) | 95.8 | 92.6 |
| Cc1ccc(-c2noc(CCC(=O)Nc3ccccc3C)n2)cc1 | 98% (inactive) | 97 | 96.5 | 111% (inactive) | 104 | 112 | 106% (inactive) | 100% (inactive) | 100% (inactive) | 101 | 98.2 |
| CN1c2ccsc2/C(=N/Nc2ccc(F)cc2)CS1(=O)=O | 99.2% (inactive) | 99.6 | 99 | 134% (inactive) | 130 | 134 | 114% (inactive) | 103% (inactive) | 109% (inactive) | 108 | 109 |
| O=C(NC(=S)NNC(=O)c1cnccn1)c1ccc(F)cc1 | 110% (inactive) | 91.7 | 105 | 259% (active) | 234 | 254 | 104% (inactive) | 92.4% (inactive) | 99.1% (inactive) | 96.5 | 92.3 |
| O=S(=O)(c1ccc(Cl)cc1)c1ccccn1 | 96.2% (inactive) | 96.4 | 95.8 | 94.1% (inactive) | 96 | 93.4 | 101% (inactive) | 98.2% (inactive) | 103% (inactive) | 101 | 105 |
| CCNC(=O)/C(C#N)=C/c1c(N2CCN(Cc3ccc4c(c3)OCO4)CC2)nc2c(C)cccn2c1=O | 101% (inactive) | 99.2 | 103 | 99.8% (inactive) | 97.2 | 101 | 102% (inactive) | 100% (inactive) | 104% (inactive) | 101 | 104 |
| COc1ccc(C2CC(c3c(-c4ccccc4)c4cc(Cl)ccc4[nH]c3=O)=NN2S(C)(=O)=O)cc1OC (stereo unspecified) | 99.6% (inactive) | 101 | 98.5 | 91.5% (inactive) | 92.8 | 89.7 | 96.2% (inactive) | 98.3% (inactive) | 99.7% (inactive) | 99.1 | 98.5 |
| O=C(COc1ccccc1)NNC(=S)NC(=O)c1ccccc1 | 114% (inactive) | 118 | 110 | 171% (active) | 165 | 166 | 127% (inactive) | 116% (inactive) | 108% (inactive) | 121 | 98.7 |
| O=C(CSc1cccc[n+]1[O-])CSc1cccc[n+]1[O-] | 97.8% (inactive) | 101 | 95 | 119% (inactive) | 116 | 120 | 103% (inactive) | 103% (inactive) | 97.2% (inactive) | 101 | 98.2 |
| CC1CCN(S(=O)(=O)c2cccc(C(=O)Nc3nccs3)c2)CC1 | 101% (inactive) | 101 | 101 | 92.6% (inactive) | 95.6 | 93.1 | 100% (inactive) | 95.4% (inactive) | 107% (inactive) | 105 | 105 |
| CC1CN(c2nc3ccccn3c(=O)c2/C=C(\C#N)C(=O)N2CCOCC2)CC(C)O1 (stereo unspecified) | 98.5% (inactive) | 99.3 | 98.4 | 102% (inactive) | 97.5 | 104 | 101% (inactive) | 95% (inactive) | 100% (inactive) | 99.3 | 102 |
| CS(=O)(=O)Nc1cccc(C2=NN(S(C)(=O)=O)C(c3ccc4c(c3)OCO4)C2)c1 (stereo unspecified) | 97.2% (inactive) | 98.9 | 98.7 | 99.2% (inactive) | 99.2 | 98.3 | 102% (inactive) | 99.5% (inactive) | 103% (inactive) | 103 | 103 |
| N#Cc1nccnc1S(=O)(=O)c1cccs1 | 96.2% (inactive) | 99.5 | 94.6 | 166% (active) | 149 | 162 | 106% (inactive) | 96.1% (inactive) | 103% (inactive) | 103 | 98.2 |
| COC(CNC(=O)c1ccc2c3c(onc13)-c1ccccc1C2=O)OC | 99.9% (inactive) | 103 | 95.8 | 188% (active) | 170 | 189 | 120% (inactive) | 86% (inactive) | 91.3% (inactive) | 98.1 | 83.7 |
| O=C1C=CC(=O)N1N(c1ccccc1)c1ccccc1 | 96.2% (inactive) | 90.7 | 87.1 | 209% (active) | 148 | 208 | 127% (inactive) | 114% (inactive) | 95.9% (inactive) | 88.9 | 79.8 |
